Runt-SMMHC FRET: Runt domain-CBFb-SMMHC interaction inhibition; AID 1434; Cerulean-Runt/Venus-CBFb-SMMHC FRET ratio 530/480, 1 h; inhibition, % at 20 µM; 220,000 compounds, 0.74% hits;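 active = mean inhibition across duplicate retests at 20 µM reaching about 50%, limit read from the data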;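 note: inhibitors lower the FRET ratio by blocking Runt binding to CBFb-SMMHC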
Efa HMGR inh: E. faecalis class II HMG-CoA reductase inhibition; purified E. faecalis HMGR, NADPH absorbance 340 nm kinetic; inhibition, % at 10 µM; 190,000 compounds, 0.41% hits; AID 1066;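 active = inhibition above a set limit, the median over all tested compounds plus 3 SD, cut at about 9.5% in these data; inconclusive = no clear call, values can overlap the other calls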;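 note: enzyme runs in reverse so mevalonate oxidation gives rising NADPH absorbance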
Runt-CBFb FRET: blocks binding of human RUNX1 Runt domain to CBFb; inhibition, % at 20 µM; Cerulean-Runt/Venus-CBFb FRET ratio 530/480, 1 h; 220,000 compounds, 0.46% hits; AID 1496;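 active = inhibition over about 50% at 20 µM in the single-dose screen, limit read from the data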
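System: Cerulean-labeled Runt domain protein | Quantity: 100 nM of each labeled protein | Schedule: 1 h compound exposure, room temperature | Detection: Fluorescence energy transfer, 422 nm excitation, 530/480 nm emission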
Wee1 degr inh: blocks degradation of human Wee1 kinase | P30291 | HeLa Luc-Wee1K328M stability, luciferase luminescence; 100% = proteasome inhibitor MG132 effect | reporter increase, % at 5 µM | 220,000 compounds, 1.2% hits | AID 1321;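 active = activation above the mean of all tested compounds plus 3 SD, set per screening run, cut at about 8.8% in these data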;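 note: cells exposed to compound for 20 h before luminescence read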
Target sequence (P30291 whole entry K328M): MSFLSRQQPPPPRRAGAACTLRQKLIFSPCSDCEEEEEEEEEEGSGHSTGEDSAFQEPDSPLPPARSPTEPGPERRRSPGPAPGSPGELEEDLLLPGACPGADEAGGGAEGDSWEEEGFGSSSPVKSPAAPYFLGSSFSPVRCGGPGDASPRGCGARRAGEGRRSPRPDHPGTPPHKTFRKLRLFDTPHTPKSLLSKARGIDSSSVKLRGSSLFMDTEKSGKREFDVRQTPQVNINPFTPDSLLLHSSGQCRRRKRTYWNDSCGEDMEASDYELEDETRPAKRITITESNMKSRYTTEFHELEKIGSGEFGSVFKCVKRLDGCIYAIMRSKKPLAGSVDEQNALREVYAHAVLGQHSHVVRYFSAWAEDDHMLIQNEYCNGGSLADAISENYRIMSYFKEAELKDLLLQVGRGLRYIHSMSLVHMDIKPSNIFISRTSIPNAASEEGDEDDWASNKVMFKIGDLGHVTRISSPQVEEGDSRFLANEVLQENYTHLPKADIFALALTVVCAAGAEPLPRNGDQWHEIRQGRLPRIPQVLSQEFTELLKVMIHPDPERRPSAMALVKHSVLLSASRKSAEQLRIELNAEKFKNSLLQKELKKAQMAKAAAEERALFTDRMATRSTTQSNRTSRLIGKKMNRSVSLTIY
PHOSPHO1 block: inhibitors of human PHOSPHO1 phosphatase | Q8TCT1 | inhibition, % at 13.3 µM | AID 1565 | 290,000 compounds, 1.1% hits | recombinant PHOSPHO1, absorbance phosphatase assay; in the data active = inhibition above about 60%
RanGTP-Impb inh: disruptors of Ran-importin-beta complex formation – biochemical, FRET, CFP-Ran, YFP-importin-beta, homogeneous, primary screen | cell-free CFP-Ran/YFP-importin-beta FRET ratio | inhibition, % (test concentration not listed) | 300,000 compounds, 1.1% hits | AID 2216;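 active = more than half of the replicate wells show a fall in the fluorescence ratio signal beyond about 16%, limit read from the data, passing the limit was not always enough; inconclusive = exactly half of the replicate wells pass the set limit; inactive = fewer than half of replicates pass the limit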
RUNX1 CBFb TR: disrupts human RUNX1 Runt domain binding to CBFb; AID 1502; 480 compounds, 20% hits; inhibition, % at 20 µM; shares compounds with Runt-CBFb FRET; TR-FRET RUNX1 Runt domain-CBFb binding; in the data active = inhibition above about 40%
Hits are given with their value; i = inactive; ? = inconclusive; nt = no result shown. Only some compounds are listed: those with a hit (about 3.4% of all), similar ones and a draw of the others.

SMILES | Runt-SMMHC FRET | Efa HMGR inh | Runt-CBFb FRET | Wee1 degr inh | PHOSPHO1 block | RanGTP-Impb inh | RUNX1 CBFb TR
CSc1cccc(NS(=O)(=O)c2ccc3c(c2)oc(=O)n3C)c1 | i | i | i | i | i | i | nt
Cc1ccc(NC(=O)/C(C#N)=C/c2cn(CC(=O)NCc3ccco3)c3ccccc23)cc1C | i | i | i | i | i | i | nt
Cc1ccc(C(=O)/C=C\C(=O)c2ccc(C)cc2)cc1 | 51.3 | i | 61.5 | i | i | i | i
CCCCc1c(C)c(C#N)c2nc3ccccc3n2c1Nc1c(C)n(C)n(-c2ccccc2)c1=O | 65 | i | 53 | i | i | 21 | i
COC(=O)C1=C(CSc2nc3c(cc2C#N)CN(C)CC3)OC(N)=C(C#N)C1c1ccccc1F (centres undefined) | nt | i | 58 | i | i | 24 | 55
Cc1c(Nc2c3ccccc3nc3ccccc23)c(=O)n(-c2ccccc2)n1C | i | nt | 114 | i | i | 56 | i
CCn1c(O)c(/C=C2\C=NN=C2c2ccccc2)sc1=S | i | nt | i | i | i | i | nt
CCOC(=O)c1cnc2ccc(C)cc2c1Sc1ccc(F)cc1 | i | i | 85.8 | i | i | i | i
c1ccc(-c2csc(NNC3=NCCCCC3)n2)cc1 | i | i | 51 | i | i | i | 44
Cc1ccc(C)c(/C=N/Nc2nc3ccccc3c(=O)n2O)c1 | i | nt | 51 | i | i | i | i
Cc1ccccc1CC1(CO)CCCN(Cc2ccn[nH]2)C1 (centres undefined) | i | i | i | i | i | i | nt
Oc1ccc(-c2cnns2)c(O)c1 | nt | i | 73 | i | i | i | 58
CCc1cc2c(=O)c(-c3nc4ccccc4n3C)c(C)oc2c(CN(CC)CC)c1O | i | i | i | i | i | i | nt
O=C(O)c1ccccc1C(=O)Nc1n[nH]c(=S)s1 | i | i | 54 | i | 99 | i | i
CC(=O)c1ccc(S(=O)(=O)NCCC(=O)OCC(=O)NCCc2ccccc2)cc1 | nt | nt | nt | nt | i | i | nt
N#CC1(C#N)COC23CCCCC2C1(C#N)C(=N)O3 (centres undefined) | 80.4 | i | 63.1 | i | i | 30.5 | i
CCCCn1nc(NS(=O)(=O)c2cccc3nonc23)c2cc3cccc(C)c3nc21 | nt | nt | nt | nt | i | i | nt
COc1ccc(/C=N/NC(=O)c2nc(-c3ccccc3)n(-c3ccccc3)n2)cc1OC | i | i | 76.0 | i | i | i | i
COc1cc(/C=C(\C#N)c2nc3ccccc3[nH]2)cc(Br)c1OCc1ccc(F)cc1 | 106.3 | i | 53.6 | i | i | i | i
CCN1CCN(C(=S)c2ccc(O)cc2)CC1 | i | i | 54 | i | i | i | i
CN(C)c1nc(-c2cccs2)cc(C(F)(F)F)c1C#N | 92.2 | nt | 53.1 | i | i | 72.9 | i
Cc1cc(NC(=O)c2ccccc2F)ncc1NC(=O)c1cccs1 | i | i | i | i | i | i | nt
CCOC(=O)CC(=O)CSc1nc(CC)c(C)cc1C#N | i | nt | 52.8 | i | i | i | i
C(=N\n1cnnc1)/c1ccc(N2CCOCC2)cc1 | i | i | i | i | i | ? | nt
O=C(NNC(=O)c1cc(O)c(O)c(O)c1)NC1CCCCC1 | i | i | 55.1 | i | i | i | 61.3
SMILES | Runt-SMMHC FRET | Efa HMGR inh | Runt-CBFb FRET | Wee1 degr inh | PHOSPHO1 block | RanGTP-Impb inh | RUNX1 CBFb TR
CCOc1ccc(NS(=O)(=O)c2ccc3[nH]cc(C(=O)NCC4CCCO4)c(=O)c3c2)cc1 (centres undefined) | i | i | nt | i | i | i | nt
CN1/C(=C/C(=O)C2CCC2)Sc2ccccc21 | i | i | 51.4 | i | i | i | i
Cc1cc(NC(=O)c2ccco2)ncc1NC(=O)CCc1ccccc1 | i | i | i | i | i | i | nt
CCCCn1c(-c2ccncc2)nc2c1c(=O)[nH]c(=O)n2CC(C)C | i | i | 75 | i | i | i | i
O=C(c1ccc2c(c1)OCO2)N1CCN(S(=O)(=O)N2CCCCC2)CC1 | nt | nt | nt | nt | i | i | nt
CCOC(=O)C(C(=O)OCC)c1c([N+](=O)[O-])c(=O)n2c3c(cccc13)CCC2 | nt | nt | nt | nt | i | i | nt
O=C(C#Cc1cccc([N+](=O)[O-])c1)c1ccccc1 | i | i | 51 | i | i | i | i
Cc1cc(=O)[nH]c2nnc(-c3ccc(Br)cc3)n12 | nt | nt | nt | nt | i | i | nt
O=C(N/C(=C/c1cccc([N+](=O)[O-])c1)C(=O)N1CCOCC1)c1ccccc1Br | nt | nt | nt | nt | i | i | nt

Screening results (PubChem BioAssay)
